# Assay outcomes: PubChem, several laboratories
# Sampled rows, rich in hits. Any-hit rate of the full collection: about 2.2%.
# b-catenin transl – modulators of beta-catenin nuclear translocation; HeLa beta-catenin nuclear translocation, immunofluorescence imaging; nuclear translocation activity, % at 5 µM; 0.3% of 190,000 active;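 active = nuclear translocation activity above 50% at 5 µM, with a well cell count of 50 or more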;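 also: per-cell ratio of nuclear to cytoplasmic median beta-catenin stain intensity; plate controls were DMSO negative control for no effect and GSK-3 inhibitor IX positive control for full effect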
#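 Test system: human HeLa cells, endogenous beta-catenin. Times: 24 h compound exposure, 37°C. Measured by: beta-catenin immunofluorescence imaging with DAPI.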
# Ba/F3 V617F tox – reduce viability of Ba/F3 cells dependent on JAK2V617F; inhibition, % at 5.6 µM; Ba/F3 EpoR-JAK2V617F viability, ATP luminescence; AID 1446; 1.1% of 220,000 active;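 active = inhibition above the campaign mean plus 3 SD over all tested compounds, cut at about 24% in these data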;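 also: cytokine-independent growth of Ba/F3 cells driven by EpoR plus mutant JAK2; 0% = DMSO-treated cells and 100% = JAK inhibitor I control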
# IEC-6 cytotox – counter-screen for KLF5 inhibitors: cytotoxicity in IEC-6 cells; inhibition, % at 5 µM; IEC-6 cytotoxicity, luminescence viability; 0.78% of 290,000 active;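 also: 0% = plate median of test compound wells and 100% = cytotoxic reference compound wells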
# BaF3 tox – reduces parental Ba/F3 cell viability, JAK2V617F counter-screen; inhibition, % at 5.6 µM; CellTiter-Glo ATP luminescence; AID 1486; 1.1% of 220,000 active;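 active = inhibition above a per-campaign cutoff, the mean inhibition of all tested compounds plus 3 SD, cut at about 27% in these data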;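 also: 0% = DMSO wells and 100% = JAK Inhibitor I control wells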
# MT stabilizer – stabilizes microtubules in HeLa cells; AID 2205; 0.83% of 200,000 active; HeLa tubulin immunostaining HCS, 24 h; share of cells brighter than vehicle mean+2SD; % tubulin-high responders, % at 10 µM;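 active = plate Z-score above 3 for both tubulin-high and condensed-nucleus cell shares, with cell loss under 80%, at 10 µM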;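 also: anti alpha tubulin signal scored within the nucleus-defined area of each cell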
# APP 5UTR inh – APP translation inhibition; SH-SY5Y APP 5'UTR-luciferase reporter, luminescence; inhibition, % at 2 µM; 0.82% of 190,000 active;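 active = inhibition above a set limit, derived from the sample mean plus 3 SD, cut at about 45% in these data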
# IEC-6 tox confirm – IEC-6 cytotoxicity, confirmation assay | shares compounds with IEC-6 cytotox | IEC-6 rat intestinal epithelial viability, luminescence | inhibition, % at 5 µM | 63% of 1,900 active | AID 1907;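 also: 0% = vehicle and 100% = reference cytotoxic drug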
# An asterisk follows results filed as active; nt = no result shown. Rule as the data show it, unless noted: active = inhibition above about 22%; inactive = the rest.
SMILES,b-catenin transl,Ba/F3 V617F tox,IEC-6 cytotox,BaF3 tox,MT stabilizer,APP 5UTR inh,IEC-6 tox confirm
Cc1ccc(C(C)C)c(OCC(=O)NN=C(CCl)CCl)c1,3,3,-4,-5,nt,nt,nt
Fc1ccc(-c2csc(Nc3ccccn3)n2)cc1,nt,nt,32*,nt,nt,nt,10
Cc1ccc2cccc(NS(=O)(=O)c3ccccc3)c2n1,nt,nt,99*,nt,nt,nt,100*
COc1ccc(N2CCN(C3CCCN(Cc4cccc(C(C)=O)c4)C3)CC2)cc1 (centres undefined),nt,nt,2,nt,nt,nt,nt
O=c1c2ccccc2[nH]c(=S)n1CCCN1CCN(c2ccccc2)CC1,nt,nt,34*,nt,nt,nt,18
Cc1ccc(-n2ncc(C(=O)Nc3cc(Cl)cc(Cl)c3)c2C2CCNCC2)cc1C,49,95*,98*,86*,62,79*,97*
CC(=O)c1ccc(N/N=C(/C(N)=O)C2=NC(C)(C)Cc3ccccc32)cc1,12,-1,40*,0,6,27,33*
CC(C)OC(=O)c1cc2c(ccn2C)n1CC(=O)N1CCC(Cc2ccccc2)CC1,2,5,40*,8,3,4,7
COc1ccc(N(CC(=O)Nc2ccccc2OC)S(=O)(=O)c2ccc(NC(C)=O)cc2)cc1,nt,nt,38*,nt,nt,nt,32*
Cc1ccccc1OCc1nc2ccccc2c(=O)n1/N=C/c1c[nH]c2ccccc12,-3,-1,-3,7,5,-6,nt
O=C(Nc1nc(-c2ccccn2)cs1)c1ccc(S(=O)(=O)N2CCCCC2)cc1,1,55*,50*,56*,nt,nt,54*
O=C(c1ccccc1Br)N(Cc1ccccc1)c1ccccc1,nt,nt,0,nt,nt,nt,nt
Cc1cc(C(=O)CN2C(=O)NC(C)(c3ccccc3)C2=O)c(C)n1CC1CCCO1 (centres undefined),-2,0,2,6,5,-7,nt
COc1cc(OC)c(C2=NOC(C(=O)NCc3cccs3)C2)cc1Cl (centres undefined),24,6,42*,19,19*,21,41*
CCOc1cccc(CN2CCCC(CNC(=O)c3cccc(OC)c3OC)C2)c1 (centres undefined),nt,nt,2,nt,nt,nt,nt
Cc1oc2c(CN3CCCCC3C)c(O)ccc2c(=O)c1-c1ccc(Br)cc1 (centres undefined),nt,nt,0,nt,nt,nt,nt
CCCN(CCC)c1nc(-c2ccccn2)nc2ccccc12,nt,nt,93*,nt,nt,nt,33*
CCc1ccc(N(CC(=O)NCc2ccco2)C(=O)CCC(=O)Nc2ccccn2)cc1,nt,nt,-2,nt,nt,nt,nt
COc1ccc(S(=O)(=O)N2CCC(C(=O)NC3CCCC3)CC2)cc1C,nt,nt,-1,nt,nt,nt,nt
COc1ccc(NC(=O)CC(c2ccco2)C(C)C)cc1 (centres undefined),nt,nt,2,nt,nt,nt,nt
Cc1c(Cl)cccc1NC(=O)N1CCN(C(=O)c2ccco2)CC1,nt,nt,-8,nt,nt,nt,nt
O=C(N/N=C/c1c(-c2ccccc2)[nH]c2ccccc12)c1cccnc1,39,64*,58*,55*,18*,-32,23*
COC(=O)c1[nH]c2c(c1C)C(=O)CC(c1ccccc1)C2 (centres undefined),56*,74*,87*,75*,4,96*,64*
Cc1onc(-c2ccccc2)c1C(=O)Nc1cc(C(F)(F)F)ccc1N1CCOCC1,70*,84*,77*,81*,33*,70*,50*
O=C(Nc1cccc(C(F)(F)F)c1)c1cncs1,nt,nt,0,nt,nt,nt,nt
SMILES,b-catenin transl,Ba/F3 V617F tox,IEC-6 cytotox,BaF3 tox,MT stabilizer,APP 5UTR inh,IEC-6 tox confirm
CCCOc1ccccc1C1C(C(=O)OC)=CN(C(C)C)C=C1C(=O)OC,2,2,-12,7,3,18,nt
O=[N+]([O-])c1ccc(N=NN(CCO)CCO)cc1,1,-3,-3,4,4,-13,nt
c1ccc(-c2cccc(-c3ccccn3)n2)nc1,-1,94*,81*,85*,8,86*,83*
CCOc1ccc(Nc2cc(C)nc(-n3nc(C)cc3C)n2)cc1,87*,77*,84*,81*,16,96*,52*
CCOc1ccccc1NC(=O)Cn1nnc(C(=O)NCc2ccco2)c1N,nt,87*,87*,86*,25*,96*,58*
CCO[C@H]1OC(C(=O)NCc2nc3ccccc3[nH]2)=C[C@@H](C2CC2)[C@@H]1CCCO,122*,74*,72*,73*,22*,86*,53*
CCOC(=O)c1[nH]c(C)c(C(=O)Nc2ccccc2C)c1C,43,71*,56*,66*,31*,84*,51*
COc1ccc(C2=NOC(C(=O)NCc3cccs3)C2)cc1OC (centres undefined),nt,87*,52*,76*,41*,nt,51*
C/C(=N\NC(=O)c1nnn(-c2nonc2N)c1CN1CCc2ccccc21)c1ccccc1O,nt,nt,54*,nt,nt,nt,56*
O=S(=O)(Nc1cccc2cccnc12)c1ccccc1,nt,nt,102*,nt,nt,nt,98*
O=C1[C@@H]2Cc3c([nH]c4ccccc34)C(c3ccccc3)N2C(=O)CN1C1CC1 (some centres undefined),nt,nt,-11,nt,nt,nt,nt
O=C(COc1ccccc1)N=C1SC2CS(=O)(=O)CC2N1Cc1ccccc1 (centres undefined),nt,nt,2,nt,nt,nt,nt
CCCCn1c(=O)[nH]c(=O)c2c1nc(Cn1ncc(Cl)c(Cl)c1=O)n2CCC,nt,nt,102*,nt,nt,nt,28*
Cc1ccccc1N1CCN(C2CCCN(C(=O)c3ccsc3)C2)CC1 (centres undefined),nt,nt,3,nt,nt,nt,nt
Cc1cc(C)cc(NC(=S)N2CCN(S(=O)(=O)c3ccccc3)CC2)c1,nt,nt,-3,nt,nt,nt,nt
O=C(CCNC(=O)c1ccco1)Nc1ccc(Cl)cc1F,nt,nt,-2,nt,nt,nt,nt
O=C(Nc1nc2ccc(F)cc2s1)C1CCCO1 (centres undefined),0,-1,-11,3,2,-106,nt
CCCc1ccc(C(=O)NNc2ccccc2F)cc1,-1,-4,-3,1,nt,nt,nt
CN(C)CCC#CC(O)(c1ccccc1)c1ccccc1,0,0,-8,9,3,2,nt
COc1ccc(F)cc1Cn1nc(C(=O)O)c2ccccc2c1=O,nt,nt,36*,nt,nt,nt,21
Cn1c(=O)c([N+](=O)[O-])c(Cl)c2ccccc21,0,3,48*,7,nt,57*,64*
O=C(Nc1nc(-c2ccccn2)cs1)C1CCCC1,-3,-5,25*,0,3,-24,-1
Cc1ccc2ncnc(Nc3cccc([N+](=O)[O-])c3)c2c1,nt,nt,31*,nt,nt,nt,63*
CC(=O)Nc1nonc1NC(C)=O,1,-5,1,0,4,4,nt
COc1ccc(C(=O)N/C(=C\c2ccco2)C(=O)OCc2ccco2)cc1,0,-4,-11,-3,nt,nt,nt
Cc1ccccc1OCC(=O)O/N=C(\N)c1ccncc1,nt,nt,-6,nt,nt,nt,nt
CC1(C)CC(N2CCCC2)=CC(=[N+]2CCCCC2)C1,2,82*,23*,67*,2,17,33*
COc1ccc(C(=O)N/N=C(\c2ccccc2)c2ccccn2)cc1,-1,74*,28*,68*,3,78*,65*
Cc1ccc(N=Nc2c(N)[nH]n3c(=O)cc(C)nc23)cc1,0,-2,22*,0,4,2,16
